# Tests used:
# Type in all cases: functional
# MDA-MB-435 [1] = test: Cytotoxicity against human MDA-MB-435 cells assessed as cell growth at 0.001 uM after 48 hrs by sulforhodamine B assay; settings: MDA-MB-435, 48 h, read-out: Activity
# SW-620 [2] = test: Growth inhibition of human SW620 cells after 48 hrs by sulforhodamine B assay; settings: SW-620, 48 h; for CC50: read-out: LC50 (the source's name)
# Procedure, shortened: (§1)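 NCI 60-cell screen, five-dose mode. Cells grown in RPMI 1640 with 5% FBS and 2 mM L-glutamine and plated at 5000-40,000 cells/well according to doubling time. After 24 h preincubation, a Tz plate was TCA-fixed. Five concentrations (10-fold or 1/2 log dilutions) were applied for 48 h at 37 °C. SRB staining read at 515 nm. IC50 taken from [(Ti-Tz)/(C-Tz)]×100 = 50.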
# M14 = test: Cytotoxicity against human M14 cells assessed as cell growth at 1 uM after 48 hrs by sulforhodamine B assay; settings: M14, 48 h, read-out: Activity
# HL-60(TB) [3] = test: Cytotoxicity against human HL-60(TB) cells assessed as cell growth at 0.01 uM after 48 hrs by sulforhodamine B assay; settings: HL-60, 48 h, read-out: Activity
# Procedure, shortened: (§2)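 NCI 60-cell panel. Cells are grown in RPMI 1640 with 5% FBS and 2 mM L-glutamine, seeded at 5000–40,000 cells/well according to doubling time, and preincubated 24 h. Time-zero plates are TCA-fixed. Compound from DMSO stock is given at five 10-fold or 1/2-log concentrations for 48 h at 37 °C, 5% CO2. Suspension cells are fixed with 80% TCA (final 16%) and SRB-stained, with absorbance at 515 nm. Percent growth is derived from Tz, control and test readings.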
# HOP-92 = test: Cytotoxicity against human HOP92 cells assessed as cell growth at 0.01 uM after 48 hrs by sulforhodamine B assay; settings: HOP-92, 48 h, read-out: Activity
# A549 = test: Cytotoxicity against human A549 cells assessed as cell growth at 0.01 uM after 48 hrs by sulforhodamine B assay; settings: A549, 48 h, read-out: Activity
# Procedure, shortened: (§3)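 NCI-60 five-dose screen. Cells were grown in RPMI 1640 with 5% FBS and 2 mM L-glutamine, plated at 5000–40,000 cells/well and preincubated for 24 h. Time-zero plates were TCA-fixed. DMSO-solubilized drug was added at five concentrations (10-fold or ½-log serial dilutions) for 48 h at 37 °C, 5% CO2. Cells were TCA-fixed, stained with 0.4% SRB and read at 515 nm. Percent growth used time-zero, control and test absorbances.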
# UO-31 = test: Cytotoxicity against human UO31 cells assessed as cell growth at 1 uM after 48 hrs by sulforhodamine B assay; settings: UO-31, 48 h, read-out: Activity
# SK-MEL-2 = test: Cytotoxicity against human SK-MEL-2 cells assessed as cell growth at 0.001 uM after 48 hrs by sulforhodamine B assay; settings: SK-MEL-2, 48 h, read-out: Activity
# COLO 205 [4] = test: Cytotoxicity against human COLO205 cells assessed as cell growth at 100 nM after 48 hrs by sulforhodamine B assay; settings: COLO 205, 48 h, read-out: Activity
# K562 [5] = test: Cytotoxicity against human K562 cells assessed as cell growth at 100 nM after 48 hrs by sulforhodamine B assay; settings: K562, 48 h, read-out: Activity
# COLO 205 [6] = test: Cytotoxicity against human COLO205 cells assessed as cell growth at 0.01 uM after 48 hrs by sulforhodamine B assay; settings: COLO 205, 48 h, read-out: Activity; procedure, shortened: as §3
# SK-MEL-5 = test: Cytotoxicity against human SK-MEL-5 cells assessed as cell growth at 0.001 uM after 48 hrs by sulforhodamine B assay; settings: SK-MEL-5, 48 h, read-out: Activity
# HCT-116 = test: Growth inhibition of human HCT116 cells after 48 hrs by sulforhodamine B assay; settings: HCT-116, 48 h; for CC50: read-out: LC50 (the source's name); procedure, shortened: as §1
# KM12 = test: Cytotoxicity against human KM12 cells assessed as cell growth at 100 nM after 48 hrs by sulforhodamine B assay; settings: KM12, 48 h, read-out: Activity
# NCI-H522 [7] = test: Cytotoxicity against human NCI-H522 cells assessed as cell growth at 100 nM after 48 hrs by sulforhodamine B assay; settings: NCI-H522, 48 h, read-out: Activity
# NCI-H522 [8] = test: Cytotoxicity against human NCI-H522 cells assessed as cell growth at 0.01 uM after 48 hrs by sulforhodamine B assay; settings: NCI-H522, 48 h, read-out: Activity
# SW-620 [9] = test: Cytotoxicity against human SW620 cells assessed as cell growth at 0.01 uM after 48 hrs by sulforhodamine B assay; settings: SW-620, 48 h, read-out: Activity
# CCRF-CEM = test: Cytotoxicity against human CCRF-CEM cells assessed as cell growth at 0.001 uM after 48 hrs by sulforhodamine B assay; settings: read-out: Activity; procedure, shortened: as §3
# NCI/ADR-RES = test: Growth inhibition of human NCI/ADR-RES cells after 48 hrs by sulforhodamine B assay; settings: for CC50: read-out: LC50 (the source's name); procedure, shortened: as §1
# HL-60(TB) [10] = test: Cytotoxicity against human HL-60(TB) cells assessed as cell growth at 10 uM after 48 hrs by sulforhodamine B assay; settings: HL-60, 48 h, read-out: Activity; procedure, shortened: as §2
# MDA-MB-435 [11] = test: Cytotoxicity against human MDA-MB-435 cells assessed as cell growth at 1 uM after 48 hrs by sulforhodamine B assay; settings: MDA-MB-435, 48 h, read-out: Activity
# SW-620 [12] = test: Cytotoxicity against human SW620 cells assessed as cell growth at 100 nM after 48 hrs by sulforhodamine B assay; settings: SW-620, 48 h, read-out: Activity
# K562 [13] = test: Cytotoxicity against human K562 cells assessed as cell growth at 0.01 uM after 48 hrs by sulforhodamine B assay; settings: K562, 48 h, read-out: Activity
# NCI-H460 = test: Cytotoxicity against human NCI-H460 cells assessed as cell growth at 100 nM after 48 hrs by sulforhodamine B assay; settings: NCI-H460, 48 h, read-out: Activity
# MDA-MB-231 = test: Cytotoxicity against human MDA-MB-231 cells assessed as cell growth at 10 uM; settings: read-out: Activity
# Procedure, shortened: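 NCI-60 screen: cells grown in RPMI 1640 with 5% FBS and 2 mM L-glutamine, plated at 5000–40,000 cells/well according to doubling time, and preincubated 24 h at 37 °C, 5% CO2. The single 10 µM dose (DMSO stock) was added, then incubated 48 h. Cells were TCA-fixed and stained with 0.4% SRB, read at 515 nm, and growth % calculated against time-zero and control plates.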
# [14] = Growth inhibition of human […] cells after 48 hrs by sulforhodamine B assay; settings: for CC50: read-out: LC50 (the source's name); procedure, shortened: as §1
# SK-OV-3 = test: Cytotoxicity against human SKOV3 cells assessed as cell growth at 100 nM after 48 hrs by sulforhodamine B assay; settings: SK-OV-3, 48 h, read-out: Activity
# [15] = Cytotoxicity against human RPMI8266 cells assessed as cell growth at 100 nM after 48 hrs by sulforhodamine B assay; settings: read-out: Activity
smiles,measurement,setting,value
Cc1cc(O)cc(-c2nn(CC#N)cc2-c2ccnc(-c3ccc(N(C)C)cc3)c2)c1,growth at 0.001 µM,MDA-MB-435 [1],99%
same,GI50,SW-620 [2],2.83 µM
same,TGI,SW-620 [2],17.5 µM
same,CC50,SW-620 [2],> 100 µM
same,growth at 1 µM,M14,-39%
same,growth at 0.01 µM,HL-60(TB) [3],97%
same,growth at 0.01 µM,HOP-92,85%
same,growth at 0.01 µM,A549,91%
same,growth at 1 µM,UO-31,19%
same,growth at 0.001 µM,SK-MEL-2,94%
same,growth at 0.1 µM,COLO 205 [4],94%
same,growth at 0.1 µM,K562 [5],80%
same,growth at 0.01 µM,COLO 205 [6],95%
same,growth at 0.001 µM,SK-MEL-5,92%
same,GI50,HCT-116,2.71 µM
same,TGI,HCT-116,10.4 µM
same,CC50,HCT-116,41.9 µM
same,growth at 0.1 µM,KM12,66%
same,growth at 0.1 µM,NCI-H522 [7],75%
same,growth at 0.01 µM,NCI-H522 [8],84%
same,growth at 0.01 µM,SW-620 [9],90%
same,growth at 0.001 µM,CCRF-CEM,97%
same,GI50,NCI/ADR-RES,2.54 µM
same,TGI,NCI/ADR-RES,7.93 µM
same,CC50,NCI/ADR-RES,> 100 µM
same,growth at 10 µM,HL-60(TB) [10],-16%
same,growth at 1 µM,MDA-MB-435 [11],-49%
same,growth at 0.1 µM,SW-620 [12],83%
same,growth at 0.01 µM,K562 [13],101%
same,growth at 0.1 µM,NCI-H460,90%
same,growth at 10 µM,MDA-MB-231,40.8%
same,GI50,[14],3.71 µM
same,TGI,[14],22.2 µM
same,CC50,[14],> 100 µM
same,growth at 0.1 µM,SK-OV-3,101%
same,growth at 0.1 µM,[15],96%
Cc1cc(O)cc(-c2nn(CC#N)cc2-c2ccnc(-c3ccc(Oc4ccccc4)cc3)c2)c1,growth at 0.001 µM,MDA-MB-435 [1],103%
same,GI50,SW-620 [2],1.94 µM
same,TGI,SW-620 [2],4.33 µM
same,CC50,SW-620 [2],9.63 µM
same,growth at 1 µM,M14,-96%
same,growth at 0.01 µM,HL-60(TB) [3],95%
same,growth at 0.01 µM,HOP-92,59%
same,growth at 0.01 µM,A549,88%
same,growth at 1 µM,UO-31,19%
same,growth at 0.001 µM,SK-MEL-2,91%
same,growth at 0.1 µM,COLO 205 [4],99%
same,growth at 0.1 µM,K562 [5],46%
same,growth at 0.01 µM,COLO 205 [6],99%
same,growth at 0.001 µM,SK-MEL-5,93%
same,GI50,HCT-116,1.56 µM
same,TGI,HCT-116,2.9 µM
same,CC50,HCT-116,5.38 µM
same,growth at 0.1 µM,KM12,85%
same,growth at 0.1 µM,NCI-H522 [7],87%
same,growth at 0.01 µM,NCI-H522 [8],72%
same,growth at 0.01 µM,SW-620 [9],88%
same,growth at 0.001 µM,CCRF-CEM,96%
same,GI50,NCI/ADR-RES,2.06 µM
same,TGI,NCI/ADR-RES,4.56 µM
same,CC50,NCI/ADR-RES,15.8 µM
same,growth at 10 µM,HL-60(TB) [10],-10%
same,growth at 1 µM,MDA-MB-435 [11],-18%
same,growth at 0.1 µM,SW-620 [12],92%
same,growth at 0.01 µM,K562 [13],44%
same,growth at 0.1 µM,NCI-H460,99%
same,growth at 10 µM,MDA-MB-231,46.7%
same,GI50,[14],2.25 µM
same,TGI,[14],6.52 µM
same,CC50,[14],> 100 µM
same,growth at 0.1 µM,SK-OV-3,101%
same,growth at 0.1 µM,[15],88%
COc1cc(C)cc(-c2nn(CC#N)cc2-c2ccnc(-c3ccc(N(C)C)cc3)c2)c1,growth at 0.001 µM,MDA-MB-435 [1],103%
same,GI50,SW-620 [2],0.332 µM
same,TGI,SW-620 [2],> 100 µM
same,CC50,SW-620 [2],> 100 µM
same,growth at 1 µM,M14,-7%
same,growth at 0.01 µM,HL-60(TB) [3],97%
same,growth at 0.01 µM,HOP-92,93%
same,growth at 0.01 µM,A549,97%
same,growth at 1 µM,UO-31,18%
same,growth at 0.001 µM,SK-MEL-2,117%
same,growth at 0.1 µM,COLO 205 [4],-15%
same,growth at 0.1 µM,K562 [5],10%
same,growth at 0.01 µM,COLO 205 [6],116%
same,growth at 0.001 µM,SK-MEL-5,99%
same,GI50,HCT-116,0.353 µM
same,TGI,HCT-116,1.64 µM
same,CC50,HCT-116,> 100 µM
same,growth at 0.1 µM,KM12,10%
same,growth at 0.1 µM,NCI-H522 [7],-39%
same,growth at 0.01 µM,NCI-H522 [8],87%
same,growth at 0.01 µM,SW-620 [9],90%
same,growth at 0.001 µM,CCRF-CEM,97%
same,GI50,NCI/ADR-RES,0.253 µM
same,TGI,NCI/ADR-RES,0.655 µM
same,CC50,NCI/ADR-RES,> 100 µM
same,growth at 10 µM,HL-60(TB) [10],-27%
same,growth at 1 µM,MDA-MB-435 [11],-7%
same,growth at 0.1 µM,SW-620 [12],14%
same,growth at 0.01 µM,K562 [13],61%
same,growth at 0.1 µM,NCI-H460,8%
same,growth at 10 µM,MDA-MB-231,-2.19%
same,GI50,[14],1.36 µM
same,TGI,[14],10.7 µM
same,CC50,[14],> 100 µM
same,growth at 0.1 µM,SK-OV-3,-6%
same,growth at 0.1 µM,[15],57%
